Key:
[1] = target: T1, Inhibitor of nuclear factor kappa-B kinase subunit epsilon (Homo sapiens) (UniProt Q14164); test: Inhibition of IKKepsilon assessed as residual activity at 10 uM
T1 sequence (whole entry): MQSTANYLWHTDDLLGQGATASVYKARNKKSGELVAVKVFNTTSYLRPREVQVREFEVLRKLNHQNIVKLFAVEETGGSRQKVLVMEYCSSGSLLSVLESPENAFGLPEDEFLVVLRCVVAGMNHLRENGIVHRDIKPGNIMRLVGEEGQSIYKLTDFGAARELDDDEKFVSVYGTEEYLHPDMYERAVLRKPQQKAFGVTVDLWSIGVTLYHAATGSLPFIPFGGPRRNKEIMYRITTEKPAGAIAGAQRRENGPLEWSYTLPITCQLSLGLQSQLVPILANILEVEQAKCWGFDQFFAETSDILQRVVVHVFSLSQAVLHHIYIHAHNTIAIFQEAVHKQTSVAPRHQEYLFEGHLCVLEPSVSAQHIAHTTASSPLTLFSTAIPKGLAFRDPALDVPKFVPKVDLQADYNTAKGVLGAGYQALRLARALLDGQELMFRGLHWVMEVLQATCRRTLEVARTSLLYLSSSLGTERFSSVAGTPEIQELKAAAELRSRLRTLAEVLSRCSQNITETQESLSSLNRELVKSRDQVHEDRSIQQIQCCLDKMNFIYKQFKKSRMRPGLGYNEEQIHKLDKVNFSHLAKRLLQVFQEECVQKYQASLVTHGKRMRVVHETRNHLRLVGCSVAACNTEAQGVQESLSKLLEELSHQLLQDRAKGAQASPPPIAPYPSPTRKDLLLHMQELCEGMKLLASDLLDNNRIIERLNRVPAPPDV
How it was run: (§1)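 Kinase panel screen run as a radioactive activity assay at single compound concentration. Score reported as percent activity remaining relative to DMSO controls (100%).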

[2] = target: Mitogen-activated protein kinase 11 (Homo sapiens) (UniProt Q15759); test: Inhibition of p38beta assessed as residual activity at 10 uM
Chain of Mitogen-activated protein kinase 11 (Homo sapiens) (Q15759 whole entry): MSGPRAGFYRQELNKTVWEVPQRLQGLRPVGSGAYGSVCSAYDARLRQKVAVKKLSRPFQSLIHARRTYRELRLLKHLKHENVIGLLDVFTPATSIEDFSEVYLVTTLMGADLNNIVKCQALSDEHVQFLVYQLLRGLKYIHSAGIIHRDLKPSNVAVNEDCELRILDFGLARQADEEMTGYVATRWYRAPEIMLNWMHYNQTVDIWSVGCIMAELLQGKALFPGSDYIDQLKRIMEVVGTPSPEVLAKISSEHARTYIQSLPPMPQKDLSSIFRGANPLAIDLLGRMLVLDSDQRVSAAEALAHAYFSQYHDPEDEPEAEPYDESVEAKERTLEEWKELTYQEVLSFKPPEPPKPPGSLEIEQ
How it was run: (§2)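 Panel screen by radioactive kinase assay at a single inhibitor concentration. Score is the percent activity remaining relative to DMSO controls (100%).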

[3] = target: T2, Serine/threonine-protein kinase BRSK1 (Homo sapiens) (UniProt Q8TDC3); test: Inhibition of BRSK1 assessed as residual activity at 10 uM; how it was run: as §1
T2 sequence (whole entry): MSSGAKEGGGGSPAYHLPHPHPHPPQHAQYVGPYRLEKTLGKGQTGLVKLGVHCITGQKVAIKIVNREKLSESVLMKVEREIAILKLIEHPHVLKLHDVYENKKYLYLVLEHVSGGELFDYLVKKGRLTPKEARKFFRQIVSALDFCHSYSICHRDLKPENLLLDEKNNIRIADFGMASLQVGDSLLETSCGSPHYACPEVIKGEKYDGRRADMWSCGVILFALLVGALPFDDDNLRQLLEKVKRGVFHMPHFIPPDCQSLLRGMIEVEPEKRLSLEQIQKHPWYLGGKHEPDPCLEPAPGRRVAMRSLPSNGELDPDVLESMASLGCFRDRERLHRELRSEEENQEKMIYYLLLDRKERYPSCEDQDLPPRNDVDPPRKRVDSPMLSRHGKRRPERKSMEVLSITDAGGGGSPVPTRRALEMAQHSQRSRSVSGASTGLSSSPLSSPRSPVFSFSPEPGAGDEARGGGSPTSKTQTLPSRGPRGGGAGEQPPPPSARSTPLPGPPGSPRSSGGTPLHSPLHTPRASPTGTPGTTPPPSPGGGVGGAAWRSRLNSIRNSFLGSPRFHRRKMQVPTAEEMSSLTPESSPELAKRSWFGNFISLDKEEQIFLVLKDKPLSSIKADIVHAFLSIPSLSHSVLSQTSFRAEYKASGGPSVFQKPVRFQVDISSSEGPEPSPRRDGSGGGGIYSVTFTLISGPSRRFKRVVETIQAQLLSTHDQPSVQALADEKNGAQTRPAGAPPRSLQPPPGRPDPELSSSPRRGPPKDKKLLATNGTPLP

[4] = target: T3, Serine/threonine-protein kinase BRSK2 (Homo sapiens) (UniProt Q8IWQ3); test: Inhibition of BRSK2 assessed as residual activity at 10 uM; how it was run: as §1
T3 sequence (whole entry): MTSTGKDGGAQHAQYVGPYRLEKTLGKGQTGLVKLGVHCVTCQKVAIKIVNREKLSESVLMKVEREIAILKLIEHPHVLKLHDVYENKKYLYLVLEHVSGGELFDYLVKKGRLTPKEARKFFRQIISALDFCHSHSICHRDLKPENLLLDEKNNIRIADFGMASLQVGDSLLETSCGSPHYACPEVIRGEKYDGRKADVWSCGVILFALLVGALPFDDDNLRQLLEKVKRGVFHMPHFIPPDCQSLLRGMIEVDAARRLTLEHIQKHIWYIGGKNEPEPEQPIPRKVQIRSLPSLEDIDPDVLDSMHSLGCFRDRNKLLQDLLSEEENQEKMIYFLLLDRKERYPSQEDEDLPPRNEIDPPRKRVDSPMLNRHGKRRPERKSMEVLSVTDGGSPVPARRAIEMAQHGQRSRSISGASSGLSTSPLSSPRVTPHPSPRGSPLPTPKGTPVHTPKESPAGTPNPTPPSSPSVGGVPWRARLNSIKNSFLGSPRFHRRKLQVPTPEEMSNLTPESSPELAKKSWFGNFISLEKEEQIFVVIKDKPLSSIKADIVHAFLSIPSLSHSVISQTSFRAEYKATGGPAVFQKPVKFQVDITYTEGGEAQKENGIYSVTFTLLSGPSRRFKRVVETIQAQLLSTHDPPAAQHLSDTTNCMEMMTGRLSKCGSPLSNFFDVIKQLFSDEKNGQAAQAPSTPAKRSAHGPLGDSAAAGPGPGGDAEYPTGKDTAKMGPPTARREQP

[5] = target: Receptor-interacting serine/threonine-protein kinase 2 (Homo sapiens) (UniProt O43353); test: Inhibition of RIPK2 assessed as residual activity at 10 uM; how it was run: as §2
Chain of Receptor-interacting serine/threonine-protein kinase 2 (Homo sapiens) (O43353 whole entry): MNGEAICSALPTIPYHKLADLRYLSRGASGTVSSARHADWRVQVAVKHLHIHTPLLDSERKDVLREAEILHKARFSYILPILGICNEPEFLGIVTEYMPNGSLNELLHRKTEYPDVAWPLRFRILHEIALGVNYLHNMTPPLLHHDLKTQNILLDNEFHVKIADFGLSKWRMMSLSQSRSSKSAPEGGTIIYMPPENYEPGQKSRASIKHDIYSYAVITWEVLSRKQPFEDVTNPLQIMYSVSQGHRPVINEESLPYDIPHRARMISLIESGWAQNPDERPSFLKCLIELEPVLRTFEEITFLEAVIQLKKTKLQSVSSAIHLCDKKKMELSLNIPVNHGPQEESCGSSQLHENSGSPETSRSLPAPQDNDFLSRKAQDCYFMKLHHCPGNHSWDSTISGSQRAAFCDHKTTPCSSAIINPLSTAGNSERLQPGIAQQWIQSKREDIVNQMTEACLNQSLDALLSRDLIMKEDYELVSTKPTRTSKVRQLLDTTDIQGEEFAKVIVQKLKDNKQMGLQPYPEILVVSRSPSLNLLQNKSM

[6] = target: Dual specificity tyrosine-phosphorylation-regulated kinase 1A (Homo sapiens) (UniProt Q13627); test: Inhibition of DYRK1A assessed as residual activity at 10 uM; how it was run: as §1

SMILES | Activity [1] [%] | Activity [2] [%] | Activity [3] [%] | Activity [4] [%] | Activity [5] [%] | Activity [6] [%]
CN1CCN(CCC(=O)Nc2ccc3c(C#N)cnc(Nc4cccc(Br)c4)c3c2)CC1 | 91 | 100 | 89 | 100 | 66 | 79
CN(C)CCCC(=O)Nc1ccc2c(C#N)cnc(Nc3cccc(Br)c3)c2c1 | 100 | 100 | 66 | 75 | 82 | 75
CN(C)C/C=C/C(=O)Nc1ccc2c(C#N)cnc(Nc3cccc(Br)c3)c2c1 | 80 | 95 | 95 | 75 | 79 | 60

Reference: ChEMBL document CHEMBL1641579, “Synthesis and biological evaluation of 7-substituted-1-(3-bromophenylamino)isoquinoline-4-carbonitriles as inhibitors of myosin light chain kinase and epidermal growth factor receptor” (Bioorg Med Chem, 2011)
